# Test results from ChEMBL document CHEMBL3272313, “3-Hydroxy-17-aralkylmorphinans as potential opiate receptor-site-directed alkylating agents” (J Med Chem, 1977).
# Active and inactive are the calls of the source. The rule behind the calls is not given here.
# Columns and labels:
# Mus musculus [1] = experiment: Analgesic activity in sc dosed Swiss-Webster mouse after 30 mins; format: functional; conditions: 0.5 h
# Mus musculus [2] = experiment: Analgesic activity in Swiss-Webster mouse assessed as time required for sustainance of activity at 100 mg/kg, sc; format: functional; conditions: route subcutaneous
# Mus musculus [3] = experiment: Inhibition of morphine sulfate-induced analgesic activity in Swiss-Webster mouse at 100 mg/kg, sc after 1 hr; format: functional, organism-based; parameters: dose 100 mg/kg
# Outline: (§1)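 Male Swiss-Webster mice, 20–25 g. Challenge was 10 mg/kg morphine sulfate in 8–10 mice, read by the modified D'Amour–Smith test. Where block was seen, morphine ED50 (95% limits) was found by Litchfield–Wilcoxon.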
# Mus musculus [4] = species: Mus musculus; experiment: Narcotic agonist activity in morphine-dependent mouse assessed as suppression of abstinence; format: functional, organism-based
# Outline: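 Single-dose suppression test in morphine-dependent mice after withdrawal (method of Takemori et al.); compound given sc.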
# Mus musculus [5] = experiment: Analgesic activity in sc dosed Swiss-Webster mouse time of peak effect; format: functional
# Mus musculus [6] = experiment: Analgesic activity in Swiss-Webster mouse assessed as time required for sustainance of activity at 15 mg/kg, sc; format: functional; conditions: route subcutaneous
# Mus musculus [7] = experiment: Analgesic activity in Swiss-Webster mouse assessed as time required for sustainance of activity at 50 mg/kg, sc; format: functional; conditions: route subcutaneous
# Mus musculus [8] = experiment: Inhibition of morphine sulfate-induced analgesic activity in Swiss-Webster mouse at 50 mg/kg, sc after 2 hrs; format: functional, organism-based; parameters: dose 50 mg/kg; outline: as §1
# Mus musculus [9] = experiment: Inhibition of morphine sulfate-induced analgesic activity in Swiss-Webster mouse at 100 mg/kg, sc after 3 hrs; format: functional, organism-based; parameters: dose 100 mg/kg; outline: as §1
# Mus musculus [10] = experiment: Inhibition of morphine sulfate-induced analgesic activity in Swiss-Webster mouse at 100 mg/kg, sc after 2 hrs; format: functional, organism-based; parameters: dose 100 mg/kg; outline: as §1
# Mus musculus [11] = experiment: Analgesic activity in Swiss-Webster mouse assessed as time required for sustainance of activity at 20 mg/kg, sc; format: functional; conditions: route subcutaneous
# Mus musculus [12] = experiment: Inhibition of morphine sulfate-induced analgesic activity in Swiss-Webster mouse at 5.3 mg/kg, sc after 3 hrs; format: functional, organism-based; parameters: dose 5.3 mg/kg; outline: as §1
# Mus musculus [13] = experiment: Analgesic activity in Swiss-Webster mouse assessed as time required for sustainance of activity at 5.3 mg/kg, sc; format: functional; conditions: route subcutaneous
# Mus musculus [14] = experiment: Analgesic activity in Swiss-Webster mouse assessed as time required for sustainance of activity at 5 mg/kg, sc; format: functional; conditions: route subcutaneous
# Mus musculus [15] = experiment: Analgesic activity in Swiss-Webster mouse assessed as time required for sustainance of activity at 80 mg/kg, sc; format: functional; conditions: route subcutaneous
# Mus musculus [16] = experiment: Inhibition of morphine sulfate-induced analgesic activity in Swiss-Webster mouse at 80 mg/kg, sc after 1 hr; format: functional, organism-based; parameters: dose 80 mg/kg; outline: as §1
compound,measurement,setting,value
O=C(CBr)Nc1ccc(CCCN2CC[C@]34CCCC[C@H]3[C@H]2Cc2ccc(O)cc24)cc1,ED50,Mus musculus [1],> 100 mg/kg
same,Time,Mus musculus [2],1 h
same,inhibition,Mus musculus [3],Active
CCOC(=O)/C=C\C(=O)Nc1cccc(CCN2CC[C@]34CCCC[C@H]3[C@H]2Cc2ccc(O)cc24)c1,inhibition,Mus musculus [4],Active
same,ED50,Mus musculus [1],2.3 mg/kg
same,Time,Mus musculus [5],60 min
same,Time,Mus musculus [6],3 h
O=C(CBr)Nc1ccccc1CCCN1CC[C@]23CCCC[C@H]2[C@H]1Cc1ccc(O)cc13,ED50,Mus musculus [1],> 100 mg/kg
same,Time,Mus musculus [2],1 h
same,inhibition,Mus musculus [3],Active
CC(=O)Oc1ccc2c(c1)[C@@]13CCCC[C@H]1[C@@H](C2)N(CCCc1ccc(N2C(=O)C=CC2=O)cc1)CC3,ED50,Mus musculus [1],> 50 mg/kg
same,Time,Mus musculus [7],2 h
same,inhibition,Mus musculus [8],Active
CC(=O)Oc1ccc2c(c1)[C@@]13CCCC[C@H]1[C@@H](C2)N(CCCc1ccccc1N1C(=O)C=CC1=O)CC3,ED50,Mus musculus [1],48.4 mg/kg
same,Time,Mus musculus [5],30 min
same,Time,Mus musculus [2],3 h
same,inhibition,Mus musculus [9],Active
Br.CC1C2Cc3ccc(O)cc3C1(C)CCN2CCc1ccccc1 (centres undefined) [PHENAZOCINE HYDROBROMIDE],ED50,Mus musculus [1],0.53 mg/kg
same,Time,Mus musculus [5],30 min
CCOC(=O)/C=C\C(=O)Nc1ccccc1CCCN1CC[C@]23CCCC[C@H]2[C@H]1Cc1ccc(O)cc13,ED50,Mus musculus [1],> 100 mg/kg
same,Time,Mus musculus [2],2 h
same,inhibition,Mus musculus [10],Active
CCOC(=O)CCC(=O)Nc1ccccc1CCN1CC[C@]23CCCC[C@H]2[C@H]1Cc1ccc(O)cc13,ED50,Mus musculus [1],> 100 mg/kg
same,Time,Mus musculus [2],1 h
same,inhibition,Mus musculus [3],Active
CC(=O)Oc1ccc2c(c1)[C@@]13CCCC[C@H]1[C@@H](C2)N(CCc1ccccc1N1C(=O)C=CC1=O)CC3,ED50,Mus musculus [1],11.7 mg/kg
same,Time,Mus musculus [5],30 min
same,Time,Mus musculus [11],2 h
O=C1C=CC(=O)N1c1cccc(CCCN2CC[C@]34CCCC[C@H]3[C@H]2Cc2ccc(O)cc24)c1,ED50,Mus musculus [1],> 50 mg/kg
same,Time,Mus musculus [7],2 h
same,inhibition,Mus musculus [8],Active
O=C(CBr)Nc1cccc(CCN2CC[C@]34CCCC[C@H]3[C@H]2Cc2ccc(O)cc24)c1,inhibition,Mus musculus [12],Active
same,ED50,Mus musculus [1],0.58 mg/kg
same,Time,Mus musculus [5],30 min
same,Time,Mus musculus [13],3 h
CC(=O)Oc1ccc2c(c1)[C@@]13CCCC[C@H]1[C@@H](C2)N(CCc1ccc(N2C(=O)C=CC2=O)cc1)CC3,inhibition,Mus musculus [4],Active
same,ED50,Mus musculus [1],0.59 mg/kg
same,Time,Mus musculus [5],30 min
same,Time,Mus musculus [14],4 h
CCOC(=O)/C=C/C(=O)Nc1ccc(CCCN2CC[C@]34CCCC[C@H]3[C@H]2Cc2ccc(O)cc24)cc1,ED50,Mus musculus [1],28.4 mg/kg
same,Time,Mus musculus [5],30 min
same,Time,Mus musculus [2],2 h
same,inhibition,Mus musculus [10],Active
O=C1C=CC(=O)N1c1ccccc1CCN1CC[C@]23CCCC[C@H]2[C@H]1Cc1ccc(O)cc13,ED50,Mus musculus [1],> 100 mg/kg
same,Time,Mus musculus [15],1 h
same,inhibition,Mus musculus [16],Active
CCOC(=O)CCC(=O)Nc1ccccc1CCCN1CC[C@]23CCCC[C@H]2[C@H]1Cc1ccc(O)cc13,ED50,Mus musculus [1],> 100 mg/kg
same,Time,Mus musculus [2],2 h
same,inhibition,Mus musculus [10],Active
